From ChEMBL document CHEMBL1145491, “Artemisinins inhibit Trypanosoma cruzi and Trypanosoma brucei rhodesiense in vitro growth” (Antimicrob Agents Chemother, 2007)

How the values were obtained:
[1] = tested on: Trypanosoma brucei rhodesiense; assay: Growth inhibition of Trypanosoma brucei rhodesiense trypomastigotes after 72 hrs by Alamar blue assay; format: functional, organism-based
[2] = tested on: Trypanosoma cruzi; assay: Inhibition of ATPase in Trypanosoma cruzi at 1 uM in presence of calcium; design: scale not given: the % may be the effect or the level left
Procedure, shortened: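 T. cruzi membranes were isolated by a protocol adapted from Leishmania. It was started with 2 mM ATP, and released inorganic phosphate was measured colorimetrically.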

[3] = tested on: Leishmania donovani; assay: Growth inhibition of Leishmania donovani promastigotes after 72 hrs by Alamar blue assay; format: functional, organism-based
Procedure, shortened: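 Parasites exposed to drug for 72 h; growth read as optical density at 600 nm against drug-free control cultures. Six drug concentrations per run, 2–5 independent runs; mean inhibition plotted against concentration, IC50 and IC90 by linear regression, reported in micromolar with standard errors of the means.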

[4] = tested on: Trypanosoma cruzi; assay: Growth inhibition of Trypanosoma cruzi epimastigotes after 72 hrs by Alamar blue assay; format: functional, organism-based
[5] = tested on: Leishmania major; assay: Antiparasitic activity against Leishmania major amastigotes in macrophage assessed as parasite killing at 3 to 30 uM; format: functional
[6] = tested on: Leishmania major; assay: Antiparasitic activity against Leishmania major promastigotes assessed as parasite killing at 750 nM; format: functional
[7] = Growth inhibition of human U937 cells at 3 mM; format: cell-based, U-937
[8] = tested on: Leishmania infantum; assay: Antiparasitic activity against Leishmania infantum promastigotes assessed as parasite killing at 1.4 to 382.9 uM; format: functional
[9] = tested on: Leishmania donovani; assay: Antiparasitic activity against Leishmania donovani in hamster assessed as reduction of spleen parasite burden at 50 mg/kg, po; format: functional; design: scale not given: the % may be the effect or the level left
[10] = tested on: Leishmania donovani; assay: Antiparasitic activity against Leishmania donovani in hamster assessed as reduction of liver parasite burden at 50 mg/kg, po; format: functional; design: scale not given: the % may be the effect or the level left
[11] = tested on: Leishmania donovani; assay: Antiparasitic activity against Leishmania donovani in hamster assessed as reduction of spleen parasite burden at 25 mg/kg, po; format: functional; design: scale not given: the % may be the effect or the level left
[12] = tested on: Leishmania donovani; assay: Antiparasitic activity against Leishmania donovani in hamster assessed as reduction of liver parasite burden at 25 mg/kg, po; format: functional; design: scale not given: the % may be the effect or the level left

Structure (SMILES) | IC50 [1] | IC90 [1] | Activity [2] | IC50 [3] | IC50 [4] | IC90 [4] | Activity [5] | Activity [6] | inhibition at 3000 µM [7] | Activity [8] | Activity [9] | Activity [10] | Activity [11] | Activity [12]
C/C=C(/C)C(=O)O[C@H]1C(C)=C2[C@H]([C@@H]1OC(=O)CCCCCCC)[C@@](C)(OC(C)=O)C[C@H](OC(=O)CCC)[C@@]1(O)[C@H]2OC(=O)[C@@]1(C)O [THAPSIGARGIN] | 30.1 µM | 71.9 µM | 25.8% | 28.1 µM | 33.9 µM | 78.1 µM |  |  |  |  |  |  |  | 
C[C@@H]1CC[C@H]2[C@@H](C)C(=O)O[C@@H]3O[C@@]4(C)CC[C@@H]1[C@]32OO4 [ARTEMISININ] | 20.4 µM | 49.1 µM | 24.9% | 30.8 µM | 13.4 µM | 46.5 µM | 50% | 50% | < 5% | 50% |  |  |  | 
N=C(N)c1ccc(OCCCCCOc2ccc(C(=N)N)cc2)cc1 [PENTAMIDINE] | 1.2 µM | 3.7 µM |  | 1 µM | 1.1 µM | 4.4 µM |  |  |  |  |  |  |  | 
C[C@H]1[C@H](N2CCS(=O)(=O)CC2)O[C@@H]2O[C@@]3(C)CC[C@H]4[C@H](C)CC[C@@H]1[C@@]24OO3 [ARTEMIFONE] | 22.5 µM | 44.8 µM |  | 12.9 µM | 23.3 µM | 50.5 µM |  |  |  |  |  |  |  | 
C[C@@H]1[C@H](O)[C@@H](C)/C=C/C=C/C=C/C=C/C=C/C=C/C=C/[C@H](O[C@@H]2O[C@H](C)[C@@H](O)[C@H](N)[C@@H]2O)C[C@@H]2O[C@](O)(C[C@@H](O)C[C@@H](O)[C@H](O)CC[C@@H](O)C[C@@H](O)CC(=O)O[C@H]1C)C[C@H](O)[C@H]2C(=O)O [AMPHOTERICIN B] | 2.8 µM | 11.9 µM |  | 2.8 µM | 6.5 µM | 19.6 µM |  |  |  |  |  |  |  | 
C[C@@H]1O[C@@H](O[C@H]2C[C@@H](O)[C@]3(CO)[C@H]4[C@H](O)C[C@]5(C)[C@@H](C6=CC(=O)OC6)CC[C@]5(O)[C@@H]4CC[C@]3(O)C2)[C@H](O)[C@H](O)[C@H]1O [OUABAIN] | > 450 µM | 1180 µM |  | > 450 µM | > 450 µM | 953 µM |  |  |  |  |  |  |  | 
C[C@H]1[C@@H](O)O[C@@H]2O[C@@]3(C)CC[C@H]4[C@H](C)CC[C@@H]1[C@@]24OO3 [ARTENIMOL] | 24.6 µM | 49.6 µM |  |  | 12.8 µM | 49.2 µM |  |  |  |  | 75% | 75% | 75% | 75%
COc1ccc2[nH]c([S+]([O-])Cc3ncc(C)c(OC)c3C)nc2c1 (centres undefined) [OMEPRAZOLE] | 177 µM | 509 µM |  | 340 µM | 178 µM | 526 µM |  |  |  |  |  |  |  | 
